Active and inactive are the calls of the source. No cut-off for these calls is given here. Starred links: 1 amine or outer side, 2 acyl side, 3 side chain; linkers in the order of their positions; H or OH if unused. Positions of bridges follow the written chain, without caps; N, C: chain ends. Residues, ends and D or L forms follow the SMILES beside them. TBMB = c1c(C[*:1])cc(C[*:3])cc1C[*:2] Bounds are passed on as bounds.

For orientation: Kd means the concentration at which binding is half-saturated. A low value points to a tighter complex. In general, IC50 refers to the midpoint of a concentration-inhibition curve. Read a high IC50 as weaker potency in that assay. In general, Ki refers to a dissociation constant, usually derived from enzyme kinetics or from competition with a known ligand.

In series [1] the target is T1, Prostate-specific antigen (Homo sapiens, UniProt P07288).
T1 sequence (P07288 whole entry): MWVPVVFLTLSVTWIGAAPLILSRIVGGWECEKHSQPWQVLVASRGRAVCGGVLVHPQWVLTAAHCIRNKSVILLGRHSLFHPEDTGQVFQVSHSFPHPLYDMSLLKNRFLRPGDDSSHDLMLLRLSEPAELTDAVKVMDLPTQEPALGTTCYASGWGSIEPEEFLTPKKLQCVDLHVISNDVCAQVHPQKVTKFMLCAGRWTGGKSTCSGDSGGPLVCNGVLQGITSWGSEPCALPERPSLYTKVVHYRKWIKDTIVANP
Put plainly: Binding affinity to prostate specific antigen.

For series [2], the target named is T2, Kallikrein-2 (Homo sapiens, UniProt P20151).
T2 sequence (P20151 whole entry): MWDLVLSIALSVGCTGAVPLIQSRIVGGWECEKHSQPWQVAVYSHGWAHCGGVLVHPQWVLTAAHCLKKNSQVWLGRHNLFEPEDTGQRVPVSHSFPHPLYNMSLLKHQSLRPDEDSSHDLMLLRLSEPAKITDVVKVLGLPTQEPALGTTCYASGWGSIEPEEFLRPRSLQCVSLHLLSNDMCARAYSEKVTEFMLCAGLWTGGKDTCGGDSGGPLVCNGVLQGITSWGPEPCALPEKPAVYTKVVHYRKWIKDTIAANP
As to the kind of experiment: Binding affinity to human kallikrein 2.

Series [3] deals with Urokinase-type plasminogen activator (Homo sapiens, UniProt P00749). As to the kind of experiment: Binding affinity to urokinase-type plasminogen activator.
Series [4] is described as follows: Binding affinity to chymotrypsin.
Series [5] deals with T3, Plasma kallikrein (Homo sapiens, UniProt P03952). Put plainly: Inhibition of human plasma kallikrein using Z-Phe-Arg-AMC substrate after 30 mins by spectrophotometric assay.
T3 sequence (P03952 20-390 limits assumed): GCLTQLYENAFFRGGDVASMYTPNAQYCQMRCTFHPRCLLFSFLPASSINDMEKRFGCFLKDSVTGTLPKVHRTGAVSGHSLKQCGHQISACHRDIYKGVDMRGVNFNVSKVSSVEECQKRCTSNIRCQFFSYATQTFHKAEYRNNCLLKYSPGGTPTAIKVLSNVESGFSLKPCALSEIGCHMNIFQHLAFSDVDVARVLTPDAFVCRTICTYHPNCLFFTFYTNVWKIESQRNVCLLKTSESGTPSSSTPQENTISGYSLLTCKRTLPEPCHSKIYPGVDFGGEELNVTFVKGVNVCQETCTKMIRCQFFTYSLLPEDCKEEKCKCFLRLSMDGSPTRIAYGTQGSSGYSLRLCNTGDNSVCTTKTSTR
T3 sequence (P03952 391-638 limits assumed): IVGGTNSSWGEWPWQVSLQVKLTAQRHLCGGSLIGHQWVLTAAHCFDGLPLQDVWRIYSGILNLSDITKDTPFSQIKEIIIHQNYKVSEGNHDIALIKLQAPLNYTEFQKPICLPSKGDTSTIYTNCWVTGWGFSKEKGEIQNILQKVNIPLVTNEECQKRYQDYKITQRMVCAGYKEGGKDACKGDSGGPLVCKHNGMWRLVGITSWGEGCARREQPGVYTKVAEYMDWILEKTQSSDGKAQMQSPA
In series [6] the target is Plasma kallikrein (Mus musculus) (UniProt P26262). As to the kind of experiment: Inhibition of mouse plasma kallikrein at 10 uM using Z-Phe-Arg-AMC substrate after 30 mins by spectrophotometric assay. In kind it is cell-free.
Sequence of Plasma kallikrein (Mus musculus) (P26262 20-390 limits assumed): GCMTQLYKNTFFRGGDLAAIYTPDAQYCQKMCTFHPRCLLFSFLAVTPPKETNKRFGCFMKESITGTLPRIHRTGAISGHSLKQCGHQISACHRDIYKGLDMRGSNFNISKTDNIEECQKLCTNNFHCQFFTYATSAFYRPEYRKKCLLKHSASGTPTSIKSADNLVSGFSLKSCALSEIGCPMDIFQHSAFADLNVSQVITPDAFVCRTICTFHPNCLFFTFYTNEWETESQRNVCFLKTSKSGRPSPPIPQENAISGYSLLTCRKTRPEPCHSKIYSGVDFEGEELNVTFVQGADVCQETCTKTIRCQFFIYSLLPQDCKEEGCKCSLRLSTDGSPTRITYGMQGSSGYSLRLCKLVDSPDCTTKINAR
Sequence of Plasma kallikrein (Mus musculus) (P26262 391-638 limits assumed): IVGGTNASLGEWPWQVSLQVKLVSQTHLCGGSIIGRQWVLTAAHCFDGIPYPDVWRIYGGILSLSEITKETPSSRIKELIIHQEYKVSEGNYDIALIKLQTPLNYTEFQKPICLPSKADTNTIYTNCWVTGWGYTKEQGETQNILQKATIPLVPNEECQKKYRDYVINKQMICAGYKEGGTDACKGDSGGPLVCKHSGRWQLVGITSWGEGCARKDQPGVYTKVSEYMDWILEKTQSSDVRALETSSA
The target of series [7] is Coagulation factor XI (Homo sapiens) (UniProt P03951). Put plainly: Inhibition of human factor 11a at 10 uM using Z-Phe-Arg-AMC substrate after 30 mins by spectrophotometric assay.
Sequence of Coagulation factor XI (Homo sapiens) (P03951 19-387 limits assumed): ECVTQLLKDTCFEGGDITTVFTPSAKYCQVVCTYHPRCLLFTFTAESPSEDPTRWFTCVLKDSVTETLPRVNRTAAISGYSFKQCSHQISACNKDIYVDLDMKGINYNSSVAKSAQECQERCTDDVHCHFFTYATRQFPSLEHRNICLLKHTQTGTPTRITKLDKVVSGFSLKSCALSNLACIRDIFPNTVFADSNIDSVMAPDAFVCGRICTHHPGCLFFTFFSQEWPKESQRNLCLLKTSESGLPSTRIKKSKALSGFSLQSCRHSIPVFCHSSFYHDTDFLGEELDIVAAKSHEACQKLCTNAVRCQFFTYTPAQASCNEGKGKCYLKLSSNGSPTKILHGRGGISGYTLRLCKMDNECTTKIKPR
Sequence of Coagulation factor XI (Homo sapiens) (P03951 388-625 limits assumed): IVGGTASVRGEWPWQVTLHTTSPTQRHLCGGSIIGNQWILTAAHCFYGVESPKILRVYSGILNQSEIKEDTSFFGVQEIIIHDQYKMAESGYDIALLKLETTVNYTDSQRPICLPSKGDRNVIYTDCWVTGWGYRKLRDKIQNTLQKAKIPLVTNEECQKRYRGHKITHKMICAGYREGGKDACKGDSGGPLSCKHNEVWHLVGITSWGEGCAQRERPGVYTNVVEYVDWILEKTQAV
Series [8] concerns the target Prothrombin (Homo sapiens) (UniProt P00734). As to the kind of experiment: Inhibition of human thrombin at 10 uM using Boc-Phe-Ser-Arg-AMC substrate after 30 mins by spectrophotometric assay.
The nature of series [9]: Chemical stability of compound assessed as drug cleavage in presence of plasma kallikrein after 24 hrs at 37 degC by mass spectrometric analysis. The class given is physicochemical. The following applies: read-out: Activity. In outline:
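The peptide was incubated with human plasma kallikrein. Cleavage was detected by mass spectrometry as an 18 Da mass gain, and the cleaved fraction was estimated.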

The nature of series [10]: Chemical stability assessed as compound cleavage in presence of Aeromonas proteolytica by mass spectrometric analysis. In kind it is physicochemical. In a few lines:
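The kallikrein-cleaved peptide was incubated with leucyl aminopeptidase from Aeromonas proteolytica. The products were analysed by mass spectrometry to locate the cleavage site.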

Series [11] deals with T3, Plasma kallikrein. As to the kind of experiment: Inhibition of kallikrein-mediated intrinsic coagulation pathway in human plasma assessed as reduction in factor 12a generation at 160 nM by colorimetric assay. The class given is cell-free. In outline:
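Human plasma was triggered with kaolin to start the intrinsic pathway. Factor XIIa activity was then read with a colorimetric substrate.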

With `CC[C@H](C)[C@H](NC(=O)[C@H](CS)NC(=O)[C@H](Cc1ccc(O)cc1)NC(=O)[C@H](C)NC(=O)[C@@H](NC(=O)[C@@H](N)CS)C(C)C)C(=O)N[C@@H](CCC(=O)O)C(=O)N[C@@H](Cc1cnc[nH]1)C(=O)N[C@@H](Cc1cnc[nH]1)C(=O)N[C@@H](CS)C(=O)N[C@@H](Cc1c[nH]c2ccccc12)C(=O)N[C@H](C(=O)N[C@@H](CS)C(=O)O)[C@@H](C)O` (H-CVAYCIEHHCWTC-OH), the Kd in [1] was found to be 2.9 µM.
Compound H-SRFKVWWAAF-OH displayed an IC50 in series [2] of 3.4 µM.
With `CC(C)C[C@H](NC(=O)[C@H](Cc1ccc(O)cc1)NC(=O)[C@H](CCCNC(=N)N)NC(=O)[C@H](CO)NC(=O)[C@H](Cc1ccc(O)cc1)NC(=O)[C@H](C)NC(=O)[C@@H]1CCCN1C(=O)[C@@H](N)CS)C(=O)N[C@@H](CC(=O)O)C(=O)N[C@@H](CS)C(=O)O`, the Ki in [3] is 0.4 µM.
As for `N=C(N)NCCC[C@H](NC(=O)[C@H](CS)NC(=O)[C@H](CCCNC(=N)N)NC(=O)[C@H](Cc1c[nH]c2ccccc12)NC(=O)[C@H](CO)NC(=O)[C@H](Cc1ccccc1)NC(=O)[C@H](CS)NC(=O)[C@@H](N)CS)C(=O)N[C@@H](CS)C(=O)O` (H-CCFSWRCRC-OH), the Ki in [4] came to 1 µM.
For the compound `CC(C)C[C@H](NC(=O)[C@H](C)NC(=O)[C@H](CCC(=O)O)NC(=O)[C@H](CC(=O)O)NC(=O)[C@H](C)NC(=O)[C@@H]1CCCN1C(=O)[C@H](CS)NC(=O)[C@H](CC(N)=O)NC(=O)[C@H](CCCNC(=N)N)NC(=O)[C@H](Cc1ccccc1)NC(=O)[C@H](CCCNC(=N)N)NC(=O)[C@H](CC(=O)O)NC(=O)[C@H](CO)NC(=O)[C@H](CS)NC(=O)[C@H](C)N)C(=O)N[C@@H](CS)C(=O)NCC(N)=O` (H-ACSDRFRNCPADEALCG-NH2), in [5], the IC50 is over 10 µM. The inhibition result in series [6], in series [7] and in series [8] was “inactive” each time.
In turn, `CC[C@H](C)[C@H](NC(=O)[C@H](CCC(=O)O)NC(=O)[C@@H](NC(=O)[C@@H]1CCCN1C(=O)[C@H](CS)NC(=O)[C@H](Cc1ccc(O)cc1)NC(=O)[C@H](CCCNC(=N)N)NC(=O)[C@H](CCCNC(=N)N)NC(=O)[C@H](CCC(=O)O)NC(=O)[C@@H](NC(=O)[C@H](CO)NC(=O)[C@H](CS)NC(=O)[C@H](C)N)[C@@H](C)O)[C@@H](C)CC)C(=O)N[C@@H](Cc1ccccc1)C(=O)N1CCC[C@H]1C(=O)N[C@@H](CS)C(=O)NCC(N)=O` (H-ACSTERRYCPIEIFPCG-NH2) yielded an IC50 in [5] of 7.18 µM. Besides, the inhibition result in [6], in [7] and in series [8] was “inactive” in each case.
Regarding `CC(C)C[C@@H]1NC(=O)[C@H](C)NC(=O)[C@H](CCC(=O)O)NC(=O)[C@H](CC(=O)O)NC(=O)[C@H](C)NC(=O)[C@@H]2CCCN2C(=O)[C@@H]2CSCc3cc(cc(c3)CSC[C@@H](C(=O)NCC(N)=O)NC1=O)CSC[C@H](NC(=O)[C@H](C)N)C(=O)N[C@@H](CO)C(=O)N[C@@H](CC(=O)O)C(=O)N[C@@H](CCCNC(=N)N)C(=O)N[C@@H](Cc1ccccc1)C(=O)N[C@@H](CCCNC(=N)N)C(=O)N[C@@H](CC(N)=O)C(=O)N2` (H-ACSDRFRNCPADEALCG-NH2; linker 2-9-16 via TBMB), the metabolised at 24 h in series [9] was 90%. The Stability result in series [10] was “Unstable”. For the same compound, the inhibition result in series [11] is “Active”.
In [3], `CSCC[C@H](NC(=O)[C@H](CCCNC(=N)N)NC(=O)[C@H](Cc1cnc[nH]1)NC(=O)[C@H](CC(N)=O)NC(=O)[C@H](CCC(=O)O)NC(=O)[C@H](CC(C)C)NC(=O)CNC(=O)[C@H](CCCNC(=N)N)NC(=O)[C@H](Cc1c[nH]c2ccccc12)NC(=O)[C@H](CO)NC(=O)[C@@H](N)CS)C(=O)N[C@@H](CS)C(=O)O` showed a Ki of 6.7 µM.

The record behind these values is ChEMBL document CHEMBL1240344, “Phage-encoded combinatorial chemical libraries based on bicyclic peptides” (Nat Chem Biol, 2009).
